# Laboratory results as given in PMC9890135 (Molecular Cancer Therapeutics, 2022).
# Key:
# NCI-H441 tumors = assay: NCI-H441 xenograft tumor growth; type: in vivo, mice; settings: 21 days, oral
# Method in brief: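 Human tumour cells inoculated into the rear flank. Mice randomised at mean volumes of ~200 mm3 (Hs 746T), ~120 mm3 (MDA-MB-231), ~100 mm3 (NCI-H441) or ~90 mm3 (SNU-5). Oral gavage once daily with test compound or vehicle. Tumour volume and body weight measured at least twice weekly. […], using mean volumes at extraction and dosing start.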
# MER = target: T1, MER (Homo sapiens, UniProt Q12866); assay: Inhibition of receptor phosphorylation, ELISA, MERTK-transfected 293A cells; type: cell-based
# T1 sequence (Q12866 21-999): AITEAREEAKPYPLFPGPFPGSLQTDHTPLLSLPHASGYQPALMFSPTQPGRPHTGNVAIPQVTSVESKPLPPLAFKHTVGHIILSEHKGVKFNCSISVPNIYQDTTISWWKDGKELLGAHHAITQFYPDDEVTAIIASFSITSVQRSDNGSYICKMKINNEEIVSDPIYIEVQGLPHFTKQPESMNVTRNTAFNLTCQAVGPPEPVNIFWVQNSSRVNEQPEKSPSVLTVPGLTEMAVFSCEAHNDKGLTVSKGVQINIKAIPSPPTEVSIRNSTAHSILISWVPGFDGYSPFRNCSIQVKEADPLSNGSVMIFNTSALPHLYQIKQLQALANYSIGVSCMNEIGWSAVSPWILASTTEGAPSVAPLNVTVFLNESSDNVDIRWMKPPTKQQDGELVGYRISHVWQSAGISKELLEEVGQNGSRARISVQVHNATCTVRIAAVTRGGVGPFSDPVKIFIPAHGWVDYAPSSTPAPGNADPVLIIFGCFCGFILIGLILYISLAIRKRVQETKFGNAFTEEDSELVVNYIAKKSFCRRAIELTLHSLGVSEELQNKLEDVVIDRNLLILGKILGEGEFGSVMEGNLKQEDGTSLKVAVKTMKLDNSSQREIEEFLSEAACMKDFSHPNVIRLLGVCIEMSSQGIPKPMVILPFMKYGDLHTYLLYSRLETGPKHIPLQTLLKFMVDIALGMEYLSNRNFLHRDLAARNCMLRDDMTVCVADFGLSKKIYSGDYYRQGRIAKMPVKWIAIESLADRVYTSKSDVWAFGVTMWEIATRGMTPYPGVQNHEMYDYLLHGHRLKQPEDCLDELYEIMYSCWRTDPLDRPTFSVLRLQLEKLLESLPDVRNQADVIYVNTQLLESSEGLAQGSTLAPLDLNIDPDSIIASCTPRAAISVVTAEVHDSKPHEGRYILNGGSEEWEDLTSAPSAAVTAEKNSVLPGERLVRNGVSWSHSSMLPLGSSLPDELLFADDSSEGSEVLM
compound,measurement,setting,value
CNC(=O)c1cc2c(Oc3ccc(NC(=O)C4(C(=O)Nc5ccc(F)cc5)CC4)cc3)ccnc2cc1OC [XL092],Tumor growth inhibition,NCI-H441 tumors; 1 mg/kg/day,68.3%
same,Tumor regression (%),NCI-H441 tumors; 3 mg/kg/day,5.6%
same,Tumor regression (%),NCI-H441 tumors; 10 mg/kg/day,67.7%
same,Tumor regression (%),NCI-H441 tumors; 30 mg/kg/day,72.1%
same,Tumor regression (%),NCI-H441 tumors; 60 mg/kg/day,86.1%
same,IC50,MER,6.01 ± 1.56 nM
